Columns and labels:
Type in all cases: functional
Homo sapiens [1] = species: Homo sapiens; test: Experimentally determined perceived intensity of compound at a concentration of 33.4 ppm (mean value)
How it was run: (§1)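 Trained human sensory panel of judges tasted aqueous solutions of the compound. Samples had to be ≥95 weight % pure (HPLC, proton titration, Karl Fischer), non-mutagenic in five Salmonella typhimurium strains with and without microsomal activation, and non-toxic in a single-oral-dose mouse test. Perceived intensity (Ip) was read from time–intensity curves at 4- or 6-s intervals and averaged. Outliers at the 95% level were rejected by t-value. Values reported as mean (2Sm).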

Homo sapiens [2] = species: Homo sapiens; test: Sweet character at a concentration of 33.4 ppm (mean value)
Homo sapiens [3] = species: Homo sapiens; test: Salty character at a concentration of 33.4 ppm (mean value)
Homo sapiens [4] = species: Homo sapiens; test: Other taste character at a concentration of 33.4 ppm (mean value)
How it was run: (§2)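 Trained human sensory panel (Swartz method) tasted dilute aqueous solutions of the compounds, which had to be ≥95 weight percent pure and free of mutagenicity and toxicity. Taste character is reported as the mean value with 2S_m limits. Data deviating excessively at the 95% confidence level were rejected by the t-value method.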

Homo sapiens [5] = species: Homo sapiens; test: Percentage of judgments reporting an aftertaste at a concentration of 33.4 ppm and character thereof
Homo sapiens [6] = species: Homo sapiens; test: Intensity calculated on a weight basis relative to an 85500 ppm sucrose solution at a concentration of 33.4 ppm (mean value)
How it was run: (§3)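 Trained human panel tasted aqueous solutions of purity-checked (≥95 weight percent) compounds cleared for mutagenicity and mouse oral toxicity. Weight-basis intensity I_w = perceived intensity × (85500 ppm sucrose / compound concentration in ppm). The mean is reported with 2S_m limits; data deviating excessively at 95% confidence were rejected by the t-value method.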

Homo sapiens [7] = species: Homo sapiens; test: Sour character at a concentration of 33.4 ppm (mean value)
Homo sapiens [8] = species: Homo sapiens; test: Sweet / Bitter character at a concentration of 33.4 ppm (mean value); 66/34
Homo sapiens [9] = species: Homo sapiens; test: Bitter character at a concentration of 33.4 ppm (mean value)
How it was run: (§4)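 Trained human panel tasted aqueous solutions. Each judge reported whether there was an aftertaste and its character (sweet, bitter or bitter-sweet). The value is the percentage of judgments reporting a bitter aftertaste.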

Homo sapiens [10] = species: Homo sapiens; test: Number of taste judgments per compound
Homo sapiens [11] = species: Homo sapiens; test: Intensity calculated on a molar basis relative to a 0.25 M sucrose solution at a concentration of 33.4 ppm (mean value)
How it was run: (§5)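 Trained human judges tasted aqueous solutions of the test compound; compounds were first required to be ≥95 weight percent pure and free of mutagenicity (five Salmonella typhimurium strains, ± microsomal activation) and of single oral dose mouse toxicity. Molar intensity I_m = perceived intensity × (0.25 M sucrose / compound molar concentration). The mean is reported with 2S_m limits; outliers were rejected at 95% confidence by t-value.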

Homo sapiens [12] = species: Homo sapiens; test: Sweet character at a concentration of 251 ppm (mean value); how it was run: as §2
Homo sapiens [13] = species: Homo sapiens; test: Percentage of judgments reporting an aftertaste at a concentration of 251 ppm and character thereof; Bitter
How it was run: (§6)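 Trained judges tasted aqueous solutions of the compounds, which had to be ≥95 weight percent pure and to have passed mutagenicity and single oral dose toxicity screening. The value is the percentage of panel judgments reporting an aftertaste. Where given, its character is recorded as sweet, bitter or bitter-sweet.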

Homo sapiens [14] = species: Homo sapiens; test: Intensity calculated on a weight basis relative to an 85500 ppm sucrose solution at a concentration of 251 ppm (mean value); how it was run: as §3
Homo sapiens [15] = species: Homo sapiens; test: Salty character at a concentration of 251 ppm (mean value); how it was run: as §2
Homo sapiens [16] = species: Homo sapiens; test: Sour character at a concentration of 251 ppm (mean value); how it was run: as §2
Homo sapiens [17] = species: Homo sapiens; test: Experimentally determined perceived intensity of compound at a concentration of 251 ppm (mean value); how it was run: as §1
Homo sapiens [18] = species: Homo sapiens; test: Sweet / Bitter character at a concentration of 251 ppm (mean value)
Homo sapiens [19] = species: Homo sapiens; test: Bitter character at a concentration of 251 ppm (mean value); how it was run: as §4
Homo sapiens [20] = species: Homo sapiens; test: Other taste character at a concentration of 251 ppm (mean value); how it was run: as §2
Homo sapiens [21] = species: Homo sapiens; test: Intensity calculated on a molar basis relative to a 0.25 M sucrose solution at a concentration of 251 ppm (mean value); how it was run: as §5
Homo sapiens [22] = species: Homo sapiens; test: Sweet / Bitter character at a concentration of 250 ppm (mean value); 92/8
Homo sapiens [23] = species: Homo sapiens; test: Other taste character at a concentration of 250 ppm (mean value); how it was run: as §2
Homo sapiens [24] = species: Homo sapiens; test: Salty character at a concentration of 250 ppm (mean value); how it was run: as §2
Homo sapiens [25] = species: Homo sapiens; test: Intensity calculated on a weight basis relative to an 85500 ppm sucrose solution at a concentration of 250 ppm (mean value); how it was run: as §3
Homo sapiens [26] = species: Homo sapiens; test: Sweet character at a concentration of 250 ppm (mean value); how it was run: as §2
Homo sapiens [27] = species: Homo sapiens; test: Sour character at a concentration of 250 ppm (mean value); how it was run: as §2
Homo sapiens [28] = species: Homo sapiens; test: Percentage of judgments reporting an aftertaste at a concentration of 250 ppm and character thereof; how it was run: as §6
Homo sapiens [29] = species: Homo sapiens; test: Experimentally determined perceived intensity of compound at a concentration of 250 ppm (mean value); how it was run: as §1
Homo sapiens [30] = species: Homo sapiens; test: Bitter character at a concentration of 250 ppm (mean value); how it was run: as §4
Homo sapiens [31] = species: Homo sapiens; test: Intensity calculated on a molar basis relative to a 0.25 M sucrose solution at a concentration of 250 ppm (mean value); how it was run: as §5
Homo sapiens [32] = species: Homo sapiens; test: Intensity calculated on a weight basis relative to an 85500 ppm sucrose solution at a concentration of 210 ppm (mean value); how it was run: as §3
Homo sapiens [33] = species: Homo sapiens; test: Sour character at a concentration of 210 ppm (mean value)
Homo sapiens [34] = species: Homo sapiens; test: Intensity calculated on a molar basis relative to a 0.25 M sucrose solution at a concentration of 210 ppm (mean value); how it was run: as §5
Homo sapiens [35] = species: Homo sapiens; test: Other taste character at a concentration of 210 ppm (mean value)
How it was run: (§7)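 Trained human panel tasted aqueous solutions of each compound. Aftertaste is scored as the percentage of judgments reporting one, with its character coded sweet (s), bitter (b) or bitter-sweet (bs).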

Homo sapiens [36] = species: Homo sapiens; test: Bitter character at a concentration of 210 ppm (mean value); how it was run: as §4
Homo sapiens [37] = species: Homo sapiens; test: Percentage of judgments reporting an aftertaste at a concentration of 210 ppm and character thereof; how it was run: as §6
Homo sapiens [38] = species: Homo sapiens; test: Experimentally determined perceived intensity of compound at a concentration of 210 ppm (mean value); how it was run: as §1
Homo sapiens [39] = species: Homo sapiens; test: Salty character at a concentration of 210 ppm (mean value)
Homo sapiens [40] = species: Homo sapiens; test: Sweet / Bitter character at a concentration of 210 ppm (mean value); 0/100
Homo sapiens [41] = species: Homo sapiens; test: Sweet character at a concentration of 210 ppm (mean value)
Homo sapiens [42] = species: Homo sapiens; test: Bitter character at a concentration of 1000 ppm (mean value); how it was run: as §4
Homo sapiens [43] = species: Homo sapiens; test: Salty character at a concentration of 1000 ppm (mean value)
Homo sapiens [44] = species: Homo sapiens; test: Sour character at a concentration of 1000 ppm (mean value)
Homo sapiens [45] = species: Homo sapiens; test: Sweet character at a concentration of 1000 ppm (mean value)
Homo sapiens [46] = species: Homo sapiens; test: Percentage of judgments reporting an aftertaste at a concentration of 1000 ppm and character thereof; how it was run: as §6
Homo sapiens [47] = species: Homo sapiens; test: Intensity calculated on a molar basis relative to a 0.25 M sucrose solution at a concentration of 1000 ppm (mean value)
How it was run: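 Panel-derived mean perceived intensity (Ip) converted to a molar basis by Im = Ip × (0.25 M / Y), where Y is the compound's molar concentration. Reference is a 0.25 M sucrose solution. Reported with limits of 2Sm.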

Homo sapiens [48] = species: Homo sapiens; test: Intensity calculated on a weight basis relative to an 85500 ppm sucrose solution at a concentration of 1000 ppm (mean value); how it was run: as §3
Homo sapiens [49] = species: Homo sapiens; test: Experimentally determined perceived intensity of compound at a concentration of 1000 ppm (mean value); how it was run: as §1
Homo sapiens [50] = species: Homo sapiens; test: Other taste character at a concentration of 1000 ppm (mean value); how it was run: as §7
Homo sapiens [51] = species: Homo sapiens; test: Sweet / Bitter character at a concentration of 1000 ppm (mean value); 75/25

Compound: COc1ccc(C2CC(=O)c3c(O)cccc3O2)cc1O (stereo not given)
- IP (Homo sapiens [1]): 0.68
- Taste character (Homo sapiens [2]): 62
- Taste character (Homo sapiens [3]): 0
- Taste character (Homo sapiens [4]): 0
- Judgments (Homo sapiens [5]): 42
- IW (Homo sapiens [6]): 1700
- Taste character (Homo sapiens [7]): 6
- Taste character (Homo sapiens [8]): 66
- Taste character (Homo sapiens [9]): 32
- Judgments (Homo sapiens [10]): 8
- IM (Homo sapiens [11]): 1400

Compound: COc1ccc(C2CC(=O)c3c(O)cc(OCC(=O)[O-])cc3O2)cc1O.[Na+] (stereo not given)
- Taste character (Homo sapiens [12]): 15
- Judgments (Homo sapiens [13]): 100
- IW (Homo sapiens [14]): 270
- Taste character (Homo sapiens [15]): 0
- Taste character (Homo sapiens [16]): 0
- IP (Homo sapiens [17]): 0.79
- Taste character (Homo sapiens [18]): 16
- Taste character (Homo sapiens [19]): 78
- Judgments (Homo sapiens [10]): 12
- Taste character (Homo sapiens [20]): 7
- IM (Homo sapiens [21]): 300

Compound: COc1ccc(CCC(=O)c2c(O)cc(OCCC(O)C(=O)[O-])cc2O)cc1O.[Na+] (stereo not given)
- Taste character (Homo sapiens [22]): 92
- Taste character (Homo sapiens [23]): 0
- Taste character (Homo sapiens [24]): 0
- IW (Homo sapiens [25]): 440
- Taste character (Homo sapiens [26]): 92
- Taste character (Homo sapiens [27]): 0
- Judgments (Homo sapiens [28]): 100
- Judgments (Homo sapiens [10]): 4
- IP (Homo sapiens [29]): 1.28
- Taste character (Homo sapiens [30]): 8
- IM (Homo sapiens [31]): 550

Compound: COc1ccc(CC/C(=N\O)c2c(O)cc(OCC(=O)[O-])cc2O)cc1O.[Na+]
- IW (Homo sapiens [32]): 110
- Taste character (Homo sapiens [33]): 26
- IM (Homo sapiens [34]): 130
- Taste character (Homo sapiens [35]): 0
- Taste character (Homo sapiens [36]): 74
- Judgments (Homo sapiens [37]): 0
- IP (Homo sapiens [38]): 0.2
- Judgments (Homo sapiens [10]): 12
- Taste character (Homo sapiens [39]): 0
- Taste character (Homo sapiens [40]): 0
- Taste character (Homo sapiens [41]): 0

Compound: COc1ccc(CCC(=O)c2c(O)cc(OCCN)cc2O)cc1O
- Taste character (Homo sapiens [42]): 25
- Taste character (Homo sapiens [43]): 0
- Taste character (Homo sapiens [44]): 0
- Taste character (Homo sapiens [45]): 75
- Judgments (Homo sapiens [46]): 100
- IM (Homo sapiens [47]): 87
- IW (Homo sapiens [48]): 86
- Judgments (Homo sapiens [10]): 1
- IP (Homo sapiens [49]): 1
- Taste character (Homo sapiens [50]): 0
- Taste character (Homo sapiens [51]): 75

Reference: ChEMBL document CHEMBL1121813, “Dihydrochalcone sweeteners. A study of the atypical temporal phenomena” (1981)
